The values below come from ChEMBL document CHEMBL1287735, “Synthesis of new acylsulfamoyl benzoxaboroles as potent inhibitors of HCV NS3 protease” (Bioorg Med Chem Lett, 2010).

The nature of data set [1]: Inhibition of HCV genotype 1 a NS3/4A protease by FRET assay. Further details: species or system Hepatitis C virus subtype 1a.
The subject of data set [2] is Rattus norvegicus. Briefly: (§1) AUC (0 to infinity) in Sprague-Dawley rat at 5 mg/kg, po. In kind it is ADME, organism-based, Plasma. Set-up: time infinity, dose 5 mg/kg, route oral. The settings on record: in vivo, BLD = below limit of detection. In outline: (§2)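 Rats (n = 3 per route) received compound orally at 5 mg/kg or intravenously at 1 mg/kg. Plasma drug levels were measured with a limit of detection of 0.5 ng/mL, and no PK data were generated for samples below it.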

Data set [3] deals with Rattus norvegicus. Briefly: Metabolic absorption in Sprague-Dawley rat at 5 mg/kg, po. The data set is classed as ADME, organism-based. Further details: dose 5 mg/kg, route oral. The settings on record: in vivo. In short, it runs like this:
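Rats (n = 3 per route) were dosed orally at 5 mg/kg and intravenously at 1 mg/kg. Value calculated from portal vein drug concentrations after oral dosing relative to those after IV dosing. Limit of detection 0.5 ng/mL.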

The test system of data set [4] is Rattus norvegicus. Briefly: (§3) Oral bioavailability in Sprague-Dawley rat at 5 mg/kg. In kind it is ADME, organism-based. Particulars: in vivo, BLD = below limit of detection. In outline: (§4)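 Dosing was oral at 5 mg/kg and IV at 1 mg/kg (n = 3 each). Bioavailability was calculated from jugular vein drug concentrations after oral administration relative to IV administration. Limit of detection 0.5 ng/mL.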

Data set [5] is described as follows: Clearance in Sprague-Dawley rat at 1 mg/kg, iv. Set-up: dose 1 mg/kg, route intravenous. Particulars: in vivo. In kind it is ADME, organism-based. In short, it runs like this:
as §2

Data set [6] deals with Hepatitis C virus. The experiment in a line: Antiviral activity against HCV genotype 1a transfected in human hepatoma cell assessed as inhibition of viral replication. In kind it is functional, organism-based, Hepacivirus hominis. Particulars: subtype 1a.
Data set [7] relates to Hepatitis C virus. The experiment in a line: Antiviral activity against HCV genotype 1b transfected in human hepatoma cell assessed as inhibition of viral replication. In kind it is functional, organism-based, Hepacivirus hominis.
The nature of data set [8]: as §1. In kind it is ADME, organism-based, Plasma. Further details: time infinity, dose 5 mg/kg, route oral. The settings on record: Sprague-Dawley, plasma. In outline: as §2
Data set [9] is described as follows: as §3. The data set is classed as ADME, organism-based. The settings on record: Sprague-Dawley, in vivo. In outline: as §4

Structures are written as SMILES.

What is called IC50 is the midpoint of a concentration-inhibition curve. One may read the clearance as the volume of plasma or blood freed of the substance per unit of time. Lower therefore signals inefficient removal. One may read the EC50 as the concentration giving half of the maximal effect. The molecule `O=C(N[C@H]1CCCCC/C=C\[C@@H]2C[C@@]2(C(=O)NS(=O)(=O)c2ccc3c(c2)B(O)OC3)NC(=O)[C@@H]2C[C@@H](OC(=O)N3Cc4cccc(F)c4C3)CN2C1=O)OC1CCCC1` registered an IC50 in data set [1] of 0.8 nM. Also, in data set [2], the AUC entry was “BLD”. For the same molecule, the Activity entry in data set [3] (BLD = below limit of detection) is listed as “BLD”. Besides, the F entry in data set [4] is reported as “BLD”. Further, the clearance in [5] was 111 mL/min/kg. Moreover, the concentration giving a half-maximal response (EC50) in data set [6] stood at 66 nM; in data set [7] it was 8 nM.
In [1], `O=C(N[C@H]1CCCCC/C=C\[C@@H]2C[C@@]2(C(=O)NS(=O)(=O)c2ccc3c(c2)COB3O)NC(=O)[C@@H]2C[C@@H](OC(=O)N3Cc4cccc(F)c4C3)CN2C1=O)OC1CCCC1` came in with an IC50 of 0.8 nM. In addition, the EC50 was determined as 70 nM in data set [6] and 12 nM in [7].
For `C=C[C@@H]1C[C@]1(NC(=O)[C@@H]1C[C@@H]2CN1C(=O)[C@H](C(C)(C)C)NC(=O)OCC(C)(C)CCCCc1cccc3c1CN(C3)C(=O)O2)C(=O)NS(=O)(=O)c1ccc2c(c1)B(O)OC2` the same measures were 0.4 nM, 78 nM and 20 nM.
For `C=C[C@@H]1C[C@]1(NC(=O)[C@@H]1C[C@@H]2CN1C(=O)[C@H](C(C)(C)C)NC(=O)OCC(C)(C)CCCCc1cccc3c1CN(C3)C(=O)O2)C(=O)NS(=O)(=O)c1ccc2c(c1)COB2O` the same measures were 0.6 nM, 66 nM and 15 nM.
Usually AUC(0-inf) stands for total exposure, with the tail of the curve extrapolated. As a reminder, the bioavailability is dose-corrected exposure relative to a reference, in per cent. Low readings indicate little systemic uptake, high ones much systemic uptake. The molecule `C=C[C@@H]1C[C@]1(NC(=O)[C@@H]1C[C@@H]2CN1C(=O)[C@H](C(C)(C)C)NC(=O)OCC(C)(C)CCCCc1cccc3c1CN(C3)C(=O)O2)C(=O)NS(=O)(=O)c1cccc2c1COB2O` came in with an IC50 in [1] of 0.3 nM. The AUC(0-inf) in [8] was 14 ng·h/mL. Besides, the Activity in [3] was found to be 1.6%. Moreover, the bioavailability in data set [9] amounted to 1.2%. In [5], this molecule had a clearance of 82 mL/min/kg. In addition, the EC50 in [6] amounted to 52 nM; in data set [7] it was 12 nM.
In data set [1], `CC(C)(C)OC(=O)N[C@H]1CCCCC/C=C\[C@@H]2C[C@@]2(C(=O)NS(=O)(=O)C2CC2)NC(=O)[C@@H]2C[C@@H](OC(=O)N3Cc4cccc(F)c4C3)CN2C1=O` [DANOPREVIR] gave an IC50 of 0.4 nM. Moreover, the AUC(0-inf) in [8] worked out at 1750 ng·h/mL. Further, in [3], the Activity is given as 17.4%. Moreover, in data set [9], the bioavailability was determined as 20%. In data set [5], this molecule had a clearance of 10.7 mL/min/kg. Further, the EC50 worked out at 1 nM in data set [6] and 1.1 nM in data set [7].
